We go through two compounds from ChEMBL document CHEMBL1152649, “Synthesis, cytotoxicity and human telomerase inhibition activities of a series of 1,2-heteroannelated anthraquinones and anthra[1,2-d]imidazole-6,11-dione homologues” (2009).

One assay deals with BT-549. Kind of assay: Antiproliferative activity against human BT549 cells assessed as cell growth at 10 uM. Type of assay: functional. The settings on record: read-out: Activity. The method, boiled down:
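NCI 60 cell line panel, single-dose screen (10^-5 M) run by the developmental therapeutics program protocol. Results are given as growth percent of treated cells relative to untreated control cells for each line.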

The test system of a further assay is MDA-MB-468. Kind of assay: Growth inhibition of human MDA-MB-468 cells. Type of assay: functional. Put shortly:
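NCI 60 cancer cell line screen run per the Developmental Therapeutics Program protocol. Dose–response curves were plotted against log10 drug concentration for each cell line within its subpanel, and mean graph midpoint values were calculated.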

In the case of `Cc1ccc(-c2nc3ccc4c(c3[nH]2)C(=O)c2ccccc2C4=O)cc1`, the growth at 10 µM in the assay with BT-549 was 94.1%.

As usually defined, the GI50 is the concentration that inhibits growth by half. As a reminder, the TGI is the concentration giving total growth inhibition. High values mean lower sensitivity of the cells, low ones greater sensitivity of the cells. In the assay on MDA-MB-468, `CCc1nc2ccc3c(c2[nH]1)C(=O)c1ccccc1C3=O` returned a GI50 of 8.29 µM and a TGI of more than 100 µM. The CC50 in the assay with MDA-MB-468 (read-out: LC50 (the source's name)) was more than 100 µM.
